Measured values published in ChEMBL document CHEMBL4689842, “EUbOPEN Chemogenomics Library wave 1” (2021).

System: Fibroblast
Test: Multiplex assay against human fibroblast
Type: toxicity, cell-based
Method in brief: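 Four dyes were applied at seeding to live cells: Hoechst33342, BioTracker Green Microtubule Cytoskeleton Dye, MitoTracker Red and Annexin V Alexa Fluor 680. Imaging after compound addition used a CQ1 microscope at 37°C and 5% CO2. CellPathfinder machine-learning gating then sorted cells into Hoechst high-intensity objects or normal cells, normal cells into healthy, pyknosed or fragmented nuclei, and pyknosed cells into mitotic or apoptotic, with tubulin, mitochondrial-mass and membrane-permeability phenotypes given as per cents of healthy-nucleus cells.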

[1] = 12 h, 1 µM, compound concentration 1 uM, replicate 1
[2] = 12 h, 1 µM, compound concentration 1 uM, replicate 2
[3] = 12 h, 10 µM, compound concentration 10 uM, replicate 1
[4] = 12 h, 10 µM, compound concentration 10 uM, replicate 2
[5] = 24 h, 1 µM, compound concentration 1 uM, replicate 1
[6] = 24 h, 1 µM, compound concentration 1 uM, replicate 2
[7] = 24 h, 10 µM, compound concentration 10 uM, replicate 1
[8] = 24 h, 10 µM, compound concentration 10 uM, replicate 2
[9] = 48 h, 1 µM, compound concentration 1 uM, replicate 1
[10] = 48 h, 1 µM, compound concentration 1 uM, replicate 2
[11] = 48 h, 10 µM, compound concentration 10 uM, replicate 1
[12] = 48 h, 10 µM, compound concentration 10 uM, replicate 2

Structure (SMILES): C[C@@H](Oc1cc(-n2cnc3ccc(CN4CCN(C)CC4)cc32)sc1C(N)=O)c1ccccc1C(F)(F)F [GSK-461364]
- Population Apoptotic (%) [1]: 75%
- Population Fragmented Nuclei (%) [1]: 30%
- Population Healthy Nuclei (%) [1]: 36%
- Population Hoechst High Intensity Objects (%) [1]: 14%
- Population Membrane Permeable-Phenotype (%) [1]: 34%
- Population Mitochondria Different-Phenotype (%) [1]: 11%
- Population Mitotic Cells (%) [1]: 25%
- Population Normal (%) [1]: 85%
- Population Pyknosed Nuclei (%) [1]: 33%
- Population Tubulin-Different-Phenotype (%) [1]: 69%
- Population Apoptotic (%) [2]: 12%
- Population Fragmented Nuclei (%) [2]: 12%
- Population Healthy Nuclei (%) [2]: 71%
- Population Hoechst High Intensity Objects (%) [2]: 4%
- Population Membrane Permeable-Phenotype (%) [2]: 12%
- Population Mitochondria Different-Phenotype (%) [2]: 35%
- Population Mitotic Cells (%) [2]: 87%
- Population Normal (%) [2]: 95%
- Population Pyknosed Nuclei (%) [2]: 16%
- Population Tubulin-Different-Phenotype (%) [2]: 30%
- Population Apoptotic (%) [3]: 78%
- Population Fragmented Nuclei (%) [3]: 29%
- Population Healthy Nuclei (%) [3]: 40%
- Population Hoechst High Intensity Objects (%) [3]: 25%
- Population Membrane Permeable-Phenotype (%) [3]: 21%
- Population Mitochondria Different-Phenotype (%) [3]: 47%
- Population Mitotic Cells (%) [3]: 21%
- Population Normal (%) [3]: 74%
- Population Pyknosed Nuclei (%) [3]: 30%
- Population Tubulin-Different-Phenotype (%) [3]: 90%
- Population Apoptotic (%) [4]: 40%
- Population Fragmented Nuclei (%) [4]: 13%
- Population Healthy Nuclei (%) [4]: 55%
- Population Hoechst High Intensity Objects (%) [4]: 9%
- Population Membrane Permeable-Phenotype (%) [4]: 71%
- Population Mitochondria Different-Phenotype (%) [4]: 100%
- Population Mitotic Cells (%) [4]: 59%
- Population Normal (%) [4]: 90%
- Population Pyknosed Nuclei (%) [4]: 31%
- Population Tubulin-Different-Phenotype (%) [4]: 100%
- Population Apoptotic (%) [5]: 70%
- Population Fragmented Nuclei (%) [5]: 31%
- Population Healthy Nuclei (%) [5]: 44%
- Population Hoechst High Intensity Objects (%) [5]: 17%
- Population Membrane Permeable-Phenotype (%) [5]: 12%
- Population Mitochondria Different-Phenotype (%) [5]: 25%
- Population Mitotic Cells (%) [5]: 29%
- Population Normal (%) [5]: 82%
- Population Pyknosed Nuclei (%) [5]: 24%
- Population Tubulin-Different-Phenotype (%) [5]: 80%
- Population Apoptotic (%) [6]: 50%
- Population Fragmented Nuclei (%) [6]: 14%
- Population Healthy Nuclei (%) [6]: 68%
- Population Hoechst High Intensity Objects (%) [6]: 4%
- Population Membrane Permeable-Phenotype (%) [6]: 18%
- Population Mitochondria Different-Phenotype (%) [6]: 35%
- Population Mitotic Cells (%) [6]: 50%
- Population Normal (%) [6]: 95%
- Population Pyknosed Nuclei (%) [6]: 17%
- Population Tubulin-Different-Phenotype (%) [6]: 28%
- Population Apoptotic (%) [7]: 60%
- Population Fragmented Nuclei (%) [7]: 35%
- Population Healthy Nuclei (%) [7]: 42%
- Population Hoechst High Intensity Objects (%) [7]: 43%
- Population Membrane Permeable-Phenotype (%) [7]: 35%
- Population Mitochondria Different-Phenotype (%) [7]: 54%
- Population Mitotic Cells (%) [7]: 40%
- Population Normal (%) [7]: 56%
- Population Pyknosed Nuclei (%) [7]: 22%
- Population Tubulin-Different-Phenotype (%) [7]: 78%
- Population Apoptotic (%) [8]: 82%
- Population Fragmented Nuclei (%) [8]: 10%
- Population Healthy Nuclei (%) [8]: 47%
- Population Hoechst High Intensity Objects (%) [8]: 6%
- Population Membrane Permeable-Phenotype (%) [8]: 90%
- Population Mitochondria Different-Phenotype (%) [8]: 100%
- Population Mitotic Cells (%) [8]: 17%
- Population Normal (%) [8]: 93%
- Population Pyknosed Nuclei (%) [8]: 41%
- Population Tubulin-Different-Phenotype (%) [8]: 100%
- Population Apoptotic (%) [9]: 70%
- Population Fragmented Nuclei (%) [9]: 42%
- Population Healthy Nuclei (%) [9]: 44%
- Population Hoechst High Intensity Objects (%) [9]: 21%
- Population Membrane Permeable-Phenotype (%) [9]: 20%
- Population Mitochondria Different-Phenotype (%) [9]: 8%
- Population Mitotic Cells (%) [9]: 30%
- Population Normal (%) [9]: 78%
- Population Pyknosed Nuclei (%) [9]: 13%
- Population Tubulin-Different-Phenotype (%) [9]: 76%
- Population Apoptotic (%) [10]: 25%
- Population Fragmented Nuclei (%) [10]: 31%
- Population Healthy Nuclei (%) [10]: 62%
- Population Hoechst High Intensity Objects (%) [10]: 12%
- Population Membrane Permeable-Phenotype (%) [10]: 18%
- Population Mitochondria Different-Phenotype (%) [10]: 11%
- Population Mitotic Cells (%) [10]: 75%
- Population Normal (%) [10]: 87%
- Population Pyknosed Nuclei (%) [10]: 5%
- Population Tubulin-Different-Phenotype (%) [10]: 34%
- Population Apoptotic (%) [11]: 90%
- Population Fragmented Nuclei (%) [11]: 52%
- Population Healthy Nuclei (%) [11]: 31%
- Population Hoechst High Intensity Objects (%) [11]: 45%
- Population Membrane Permeable-Phenotype (%) [11]: 22%
- Population Mitochondria Different-Phenotype (%) [11]: 45%
- Population Mitotic Cells (%) [11]: 9%
- Population Normal (%) [11]: 54%
- Population Pyknosed Nuclei (%) [11]: 15%
- Population Tubulin-Different-Phenotype (%) [11]: 68%
- Population Apoptotic (%) [12]: 75%
- Population Fragmented Nuclei (%) [12]: 39%
- Population Healthy Nuclei (%) [12]: 58%
- Population Hoechst High Intensity Objects (%) [12]: 38%
- Population Membrane Permeable-Phenotype (%) [12]: 5%
- Population Mitochondria Different-Phenotype (%) [12]: 27%
- Population Mitotic Cells (%) [12]: 25%
- Population Normal (%) [12]: 61%
- Population Pyknosed Nuclei (%) [12]: 2%
- Population Tubulin-Different-Phenotype (%) [12]: 84%

Structure (SMILES): CC[C@H](Nc1ncnc2[nH]cnc12)c1nc2cccc(F)c2c(=O)n1-c1ccccc1 [IDELALISIB]
- Population Apoptotic (%) [1]: 91%
- Population Fragmented Nuclei (%) [1]: 26%
- Population Healthy Nuclei (%) [1]: 56%
- Population Hoechst High Intensity Objects (%) [1]: 11%
- Population Membrane Permeable-Phenotype (%) [1]: 12%
- Population Mitochondria Different-Phenotype (%) [1]: 1%
- Population Mitotic Cells (%) [1]: 8%
- Population Normal (%) [1]: 88%
- Population Pyknosed Nuclei (%) [1]: 17%
- Population Tubulin-Different-Phenotype (%) [1]: 20%
- Total Cell Count [1]: 222
- Population Apoptotic (%) [2]: 50%
- Population Fragmented Nuclei (%) [2]: 56%
- Population Healthy Nuclei (%) [2]: 34%
- Population Hoechst High Intensity Objects (%) [2]: 30%
- Population Membrane Permeable-Phenotype (%) [2]: 6%
- Population Mitochondria Different-Phenotype (%) [2]: 26%
- Population Mitotic Cells (%) [2]: 50%
- Population Normal (%) [2]: 69%
- Population Pyknosed Nuclei (%) [2]: 9%
- Population Tubulin-Different-Phenotype (%) [2]: 53%
- Total Cell Count [2]: 63
- Population Apoptotic (%) [3]: 58%
- Population Fragmented Nuclei (%) [3]: 26%
- Population Healthy Nuclei (%) [3]: 59%
- Population Hoechst High Intensity Objects (%) [3]: 10%
- Population Membrane Permeable-Phenotype (%) [3]: 14%
- Population Mitochondria Different-Phenotype (%) [3]: 0%
- Population Mitotic Cells (%) [3]: 41%
- Population Normal (%) [3]: 89%
- Population Pyknosed Nuclei (%) [3]: 13%
- Population Tubulin-Different-Phenotype (%) [3]: 4%
- Total Cell Count [3]: 199
- Population Apoptotic (%) [4]: 50%
- Population Fragmented Nuclei (%) [4]: 58%
- Population Healthy Nuclei (%) [4]: 33%
- Population Hoechst High Intensity Objects (%) [4]: 34%
- Population Membrane Permeable-Phenotype (%) [4]: 18%
- Population Mitochondria Different-Phenotype (%) [4]: 31%
- Population Mitotic Cells (%) [4]: 50%
- Population Normal (%) [4]: 65%
- Population Pyknosed Nuclei (%) [4]: 8%
- Population Tubulin-Different-Phenotype (%) [4]: 25%
- Total Cell Count [4]: 73
- Population Apoptotic (%) [5]: 59%
- Population Fragmented Nuclei (%) [5]: 27%
- Population Healthy Nuclei (%) [5]: 54%
- Population Hoechst High Intensity Objects (%) [5]: 12%
- Population Mitochondria Different-Phenotype (%) [5]: 5%
- Population Mitotic Cells (%) [5]: 40%
- Population Normal (%) [5]: 87%
- Population Pyknosed Nuclei (%) [5]: 17%
- Population Tubulin-Different-Phenotype (%) [5]: 15%
- Total Cell Count [5]: 211
- Population Apoptotic (%) [6]: 40%
- Population Fragmented Nuclei (%) [6]: 56%
- Population Healthy Nuclei (%) [6]: 30%
- Population Hoechst High Intensity Objects (%) [6]: 35%
- Population Membrane Permeable-Phenotype (%) [6]: 0%
- Population Mitochondria Different-Phenotype (%) [6]: 25%
- Population Mitotic Cells (%) [6]: 60%
- Population Normal (%) [6]: 65%
- Population Pyknosed Nuclei (%) [6]: 12%
- Population Tubulin-Different-Phenotype (%) [6]: 33%
- Total Cell Count [6]: 60
- Population Apoptotic (%) [7]: 73%
- Population Fragmented Nuclei (%) [7]: 22%
- Population Healthy Nuclei (%) [7]: 59%
- Population Hoechst High Intensity Objects (%) [7]: 13%
- Population Membrane Permeable-Phenotype (%) [7]: 7%
- Population Mitochondria Different-Phenotype (%) [7]: 0%
- Population Mitotic Cells (%) [7]: 26%
- Population Normal (%) [7]: 86%
- Population Pyknosed Nuclei (%) [7]: 17%
- Population Tubulin-Different-Phenotype (%) [7]: 1%
- Total Cell Count [7]: 221
- Population Apoptotic (%) [8]: 0%
- Population Fragmented Nuclei (%) [8]: 70%
- Population Healthy Nuclei (%) [8]: 25%
- Population Hoechst High Intensity Objects (%) [8]: 22%
- Population Membrane Permeable-Phenotype (%) [8]: 26%
- Population Mitochondria Different-Phenotype (%) [8]: 6%
- Population Mitotic Cells (%) [8]: 100%
- Population Normal (%) [8]: 77%
- Population Pyknosed Nuclei (%) [8]: 5%
- Population Tubulin-Different-Phenotype (%) [8]: 33%
- Total Cell Count [8]: 77
